Data published in the RNAGym collection of RNA variant scans (doi:10.1126/science.aae0568).
Fewer inactive variants are shown than the library holds.

B1: tRNA (parent)
chain: GUUCCGUUGGCGUAAUGGUAACGCGUCUCCCUCCUAAGGAGAAGACUGCGGGUUCGAGUCCCGUACGGAACG

Variants of: B1
Test: yeast fitness relative to wild type (ratio to wild type); higher = fitter; tRNA-Arg(CCU), competitive growth, 37 C, YPD
Method in brief: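 Gene amplicons from the start population and from each of six end populations were read by 100-nucleotide paired-end sequencing. Those end populations came from pooled Saccharomyces cerevisiae strains carrying tRNA-Arg(CCU) gene variants at the native locus, competed in YPD at 37°C for 24 hours. Fitness relative to wild type was worked out from changes in genotype frequencies. Genotypes needed ≥ 100 starting reads, and estimates < 0.5 were set to 0.5.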

Row | Variant | yeast fitness
1 | GUUUCAUUGGCGUAAUGGUCACGCGUCUCCCUCCUAAGGAGAAGACUGCGGGUUCGAGUGCCGUUCGGGACG [C4U G6A A20C C60G A65U A69G] | ≤ 0.5
2 | GUUUCAUUGGCGUCAUGGUAACGCGUCUCCCUCCUAAGGAGAAGACUGCGGGUUCGAGUCCCGUCCGGAACG [C4U G6A A14C A65C] | ≤ 0.5
3 | GUUUCGUUGCCGUAAUGGUAACGCGUCUCCGUCCUAAGGAGAAGACUGCGGGUUCGAGUCCCGUACGGAACG [C4U G10C C31G] | ≤ 0.5
4 | GUUUCGUUGACGUAAUGGUAACGCGUCUCCCUCCUUAGGAGAAGACUGCGGGUUCGAGUCCCGUACGGAACG [C4U G10A A36U] | ≤ 0.5
5 | GUUUCGUUGCCGUAAUGGUAACGGGUCUCCCUCCUAAGGAGAAGACUGUGGGUUCGAGUCCCGUACGGAACG [C4U G10C C24G C49U] | ≤ 0.5
6 | GUUUCAUUGGCGUAAUGGUAACGCGUCUCCCUCCUAAGGAGAAGACUGUGGGUUCGAGUCCCGUACGGAACG [C4U G6A C49U] | 0.706
7 | GUUUCGUUGACGUAAUGGCAACGUGUCUCCCUCCUAAGGAGAAGACUGCGGGUUCGAGUCCCGUACGGAACG [C4U G10A U19C C24U] | 0.721
8 | GUUUCAUUGGCGUAAUGGUAACGCGUCUCCCUCCUAAGGAGCAGACUGCGGGUUCGAGUCCCGUAUGGAACG [C4U G6A A42C C66U] | ≤ 0.5
9 | GUUUCCUUGGCGUUAUGGUAACGGGUCUCCCUCCUAAGGAGAAGACUGCGGGUUCGACUCCCGUACGGAACG [C4U G6C A14U C24G G58C] | 0.531
10 | GUUUCGUUAGCGUAAUGGUAACGCGUCUACCUCCUAAGGAGAAGACUGCGGGAUCGAGUCCCGUACGGAACG [C4U G9A C29A U53A] | ≤ 0.5
11 | GUUUCGUUGGCGUAAUGGUAACGCGUCUCCCUCCUAAGGAGAAGACUGCGGGUUCGAGUCCCGUAUGGUACG [C4U C66U A69U] | 0.677
12 | GUUUCAUUGGCGUAAUGGUAACGCGUCUCCCUCCUCAGGAGAAGAUUGCGGGUUCGAGUCCCGUACGGAACG [C4U G6A A36C C46U] | ≤ 0.5
13 | GUUUCGUUGGCGUAAUGGUAACGCGUCUCCCUCCUAAGGAGAAGACUGCGGGUUCGAGUCGAGUACGGAACG [C4U C61G C62A] | ≤ 0.5
14 | GUUUCGUUGGCGUAAUGGUAACGCGUCUCCCUCCUAAGGAGAAGACUGCGGGUUCGAGUCGGGUACGGAACG [C4U C61G C62G] | ≤ 0.5
15 | GUUUCGUUGACGUAAUGGUAACGCGUCUCCCUCCUAAGCAGAAGACUGCGGGUUCGAGUCCCGUACGGAACG [C4U G10A G39C] | 0.627
16 | GUUUCGUUAGUGUAAUGGUAACGCGUCUCCCUCAUAAGGAGAAGACUGCGGGUUAGAGUCCCGUCCGGAACG [C4U G9A C11U C34A C55A A65C] | ≤ 0.5
17 | GUUUCGUUGACGUAAUGGUAACGCGUCUCCCUCCUAAGGAGAAGACUGCGCGUUCGAGGCCCGUACGGAACG [C4U G10A G51C U59G] | ≤ 0.5
18 | GUUUCCUUGGCGUCAUGGUAACGGGUCUCCCUCCUAAGGAGAAGCCUGCGGGUUCGCGUCUCGUACGGAACG [C4U G6C A14C C24G A45C A57C C61U] | ≤ 0.5
19 | GUUUCGUUAGCGUAAUGGUAAGGCGUCUCCCUCCUAAGGAGUAGACUGCGGGUUCGAGUCCCGAACAGAACG [C4U G9A C22G A42U U64A G67A] | 0.58

Row | Variant | yeast fitness
20 | GUUUCAUUGGCGUAAUGGUAACGCGUCUCCCUCCUAAGGAGAAGACUGCGGGUUCGAGUCACGUACGGAACG [C4U G6A C61A] | ≤ 0.5
21 | GUUUCGUUAGCGUAAUGGUAACGCGUGUCCCACCUAAGGAGAAGACUGCGGAUUCGAGUCCCGUACGGAACG [C4U G9A C27G U32A G52A] | ≤ 0.5
22 | GUUUCAUUGGCGUAAUGGUAACGCGUCUCCUUCUUAAGGAGAAGACUGCGGGUUCGAGUCCCGUACGGAACG [C4U G6A C31U C34U] | ≤ 0.5
23 | GUUUCGUUGACGCAAUGGUAACGUGUCUCCCUCCUAAGGAGAAGACUGCGGGUUCGAGUCCCGUACGGAACG [C4U G10A U13C C24U] | 0.741
24 | GUUUCGUUCGCGUAAUGGUAACGCGUCUCCCUCCUAAGGAGAAGACUGCGGGUUCGAGUCGCGUACGGAACG [C4U G9C C61G] | ≤ 0.5
25 | GUUUCGUUGACGUAAUGGUAACGUGUCUCCCUCCUAAGGAGAAGACUGCGGGUUCGAGUCCUGUACGGAACG [C4U G10A C24U C62U] | 0.723
26 | GUUUCGUUGGCGUAAUGGUAACGCGUCUCCCUCCUAAGGAGAAGACUGCGGGUUCGAGUGUCGUACGAAACG [C4U C60G C61U G68A] | ≤ 0.5
27 | GUUUCGUUGACGUACUGGUAACGCGUCUCCCUCCUAAGGAGAAGACUGCGGGUUCGAGUCCCGUACGGAACG [C4U G10A A15C] | 0.551
28 | GUUUCGUUGACAUAAUGGUAACGCGUCUCCCUCCUAAGGAGUAGACUGCGGGUUCGAGUCCCGUACGGAACG [C4U G10A G12A A42U] | ≤ 0.5
29 | GUUUCGUUGACGUAAUGGUAACGUGUCUCCCUCCUAAGGAGAAGACUGCGGGUUCGAGUCCCGUACGGAACG [C4U G10A C24U] | 0.98
30 | GUUUCGUUAGCGUAAUGGUAACGGGUCUGCCUCCUAAGGAGAAGACUGCGGGUUCGAGUCCCGUACAGAACG [C4U G9A C24G C29G G67A] | ≤ 0.5
31 | GUUUCGUUGGCGUAAUGGUAACGCGUCUCCCUCCUAAGGAGAAGACUGCGGGUUCGAGUGCCGUACAGAACG [C4U C60G G67A] | ≤ 0.5
32 | GUUUCGUUGACGUAAUGGUAACCCGUCUCCCUCCUAAGGAGAAGACUGCGGGUUCGAGUCCCGUACGGAACG [C4U G10A G23C] | ≤ 0.5
33 | GUUUCGUUGGCGUAAUGGUAACGCGUCUCCCUCCUAAGGAGAAGACUGCGGGUUCGAGUCGCGUAUGGUACG [C4U C61G C66U A69U] | ≤ 0.5
34 | GUUUCGUUGACGUAAUGGUAACGCGUCUCCCUCCUAAGGAGAAGACUGCGGGUUCGAGUGCCGUAGGGUACG [C4U G10A C60G C66G A69U] | ≤ 0.5
35 | GUUUCGUUGGCGUAAUGGUAACGCGUCUCCCUCCUAAGGAGAAGACUGCGGGUUCGAGUCCGGUACAGAACG [C4U C62G G67A] | ≤ 0.5
36 | GUUUCGUUGACGUAAUGGUAACGCGUCUCCCUCCUAAGGAGAAGACUGAGGGAUCGAGUCCCGUACAGAACG [C4U G10A C49A U53A G67A] | ≤ 0.5
37 | GUUUCAUUGGCGUAAUGGUAACGCAUCUCCCCCCUAAGGAGAAGACUGCGGGUUCGAGUCCCGUACGGAACG [C4U G6A G25A U32C] | ≤ 0.5
